{"source": "PubChem BioAssay AID651950", "about": "(The Scripps Research Institute Molecular Screening Center, 2012)", "note": "The source made the active and inactive calls. How the calls were made is not given here.", "data": [{"assay": "Hsp70 transcriptional activators, SAR follow-up, cell-based, HeLa, Hsp70 promoter luciferase, luminescence (AID 651950)", "settings": "HeLa hsp70.1pr-luc reporter; at 99 µM (top of the series)", "method_in_brief": "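Read-out: % activation relative to DMSO and MG132 controls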", "values": [{"compound": "CN(C)c1ccc(/C=C/C=C2C(=O)NC(=O)NC2=O)cc1", "activation": "0.4% (inactive)"}, {"compound": "O=C1NC(=O)C(=C/C=C/c2ccc(Br)cc2)C(=O)N1", "activation": "-0.8% (active)"}, {"compound": "O=C1NC(=O)C(=C/C=C/c2ccc(Cl)cc2)C(=O)N1", "activation": "-1.1% (active)"}, {"compound": "O=C1NC(=O)C(=C/C=C/c2ccco2)C(=O)N1", "activation": "-0.7% (active)"}, {"compound": "O=C1NC(=O)C(=C/C=C/c2ccc([N+](=O)[O-])cc2)C(=O)N1", "activation": "-1.1% (active)"}, {"compound": "O=C1NC(=O)N(Cc2ccccc2)C(=O)/C1=C/C=C/c1ccccc1", "activation": "-1.2% (active)"}, {"compound": "C=CCN1C(=O)NC(=O)/C(=C/C=C/c2ccccc2)C1=O", "activation": "-1.7% (active)"}, {"compound": "O=C1NC(=O)C(=C/C=C/c2cccnc2)C(=O)N1", "activation": "22.5% (inactive)"}, {"compound": "COc1ccc(/C=C/C=C2C(=O)NC(=O)NC2=O)cc1", "activation": "-1.7% (active)"}]}]}
